# B2AR ag: beta2AR agonists driving receptor internalization, primary screen, cell-based, FAP fluorogen, flow cytometry; Am2.2-beta2AR cells; response, % (concentration not given with the values); 0.43% of 340,000 active; AID 504454, 2011;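 active = response above a set limit, near 3 SD of response in nonfluorescent compounds, cut at about 42% in these data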
# Rin1-Abl PPI inh: inhibitors of Rin1-Abl protein binding, primary screen, biochemical, TR-FRET | inhibition, % at 7.35 µM | Tyrosine-protein kinase ABL1 (Homo sapiens) + Ras and Rab interactor 1 (Homo sapiens), … | 0.4% of 360,000 active; in the data active = inhibition above about 5%, passing the limit was not always enough
# MBD2 DNA inh: inhibitors of MBD2 binding to methylated DNA, primary screen, biochemical, TR-FRET, DNA-binding domain, human. inhibition, % at 4.4 µM. 0.31% of 370,000 active. Methyl-CpG-binding domain protein 2 (Homo sapiens), Q9UBB5. MBD2 binding to methylated oligonucleotide; in the data active = inhibition above about 13%
# Target sequence (Q9UBB5 whole entry, looked up, the tested form may be a part): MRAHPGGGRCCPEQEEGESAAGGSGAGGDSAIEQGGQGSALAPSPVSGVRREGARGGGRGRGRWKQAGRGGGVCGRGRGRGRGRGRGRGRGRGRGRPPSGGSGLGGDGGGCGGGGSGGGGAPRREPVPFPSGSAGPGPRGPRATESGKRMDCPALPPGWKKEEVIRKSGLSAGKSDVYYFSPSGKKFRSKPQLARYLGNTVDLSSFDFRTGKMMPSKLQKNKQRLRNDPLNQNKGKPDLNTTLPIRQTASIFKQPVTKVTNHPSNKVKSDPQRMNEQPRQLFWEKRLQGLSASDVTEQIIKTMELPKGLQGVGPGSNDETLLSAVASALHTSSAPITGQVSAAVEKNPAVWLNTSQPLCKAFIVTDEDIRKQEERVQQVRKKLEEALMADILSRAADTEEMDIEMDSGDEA
# UHRF1 MBD2 ctr: UHRF1 methylated DNA binding inhibitors, primary screen, counter-screen for MBD2 inhibitor project, biochemical, TR-FRET, human UHRF1, single concentration; 0.75% of 370,000 active; AID 687016, 2013; inhibition, % at 4.4 µM; E3 ubiquitin-protein ligase UHRF1 (Homo sapiens), Q96T88; UHRF1 binding to methylated oligo;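 also: UHRF1 SRA domain binding a hemimethylated CpG hairpin DNA probe; 0% = median of test compound wells and 100% = reference inhibitor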
# Arr AP2 block: inhibitors of beta-arrestin/AP2 binding, primary screen, biochemical, GPCR trafficking, flow cytometry. beta-arrestin 1 C-terminal peptide binding to AP2 beta2-adaptin appendage (human). FITC-arrestin peptide / GST-AP2 beads; AP2 beta2 appendage carries R879A mutation. inhibition, % at 10 µM. 0.31% of 340,000 active. AID 504490, 2011;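 active = inhibition above a set limit, near 3 SD of compounds lacking own fluorescence, cut at about 54% in these data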;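 also: plate controls were DMSO wells for no effect and 5 µM unlabelled arrestin peptide for full effect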
#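 System: GST-AP2 R879A glutathione beads; medium: PBS, Tween 20 0.05%, BSA 0.1%; reagent: fluorescein-tagged arrestin peptide at 50 nM final; schedule: pre-incubation 12 min, peptide binding 1 h, room temperature; detection: flow cytometry, FL1 (488/535 nm); read-out: inhibition as reduced fluorescein signal on beads, percent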
# ABHD5-PLIN5 inh: ABHD5-PLIN5 interaction inhibitors, primary screen, cell lysate, split luciferase complementation, luminescence | AID 602281, 2012 | 0.78% of 360,000 active | Split G. princeps luciferase complementation, 4 h | inhibition, % at 4 µM;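 active = inhibition above the mean inhibition across every tested compound plus 3 SD, cut at about 22% in these data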;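 also: 0% = DMSO only wells and the 100% control is not disclosed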
# UHRF1 ctr MBD2: UHRF1 methylated DNA binding inhibitors, counter-screen for MBD2 inhibitor project, biochemical, TR-FRET, human UHRF1; shares compounds with MBD2 DNA inh; UHRF1 binding to methylated oligonucleotide; inhibition, % at 4.4 µM; 25% of 1,000 active;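 also: UHRF1 SRA domain binding a labeled hemimethylated CpG hairpin DNA; 0% = vehicle only and 100% = reference inhibitor with vehicle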
# MBD2 confirm: inhibitors of MBD2 binding to methylated DNA, confirmation, biochemical, TR-FRET, DNA-binding domain, human; shares compounds with MBD2 DNA inh; TR-FRET MBD2-DBD binding to methylated oligonucleotide; inhibition, % at 4.4 µM; 26% of 1,000 active; AID 720531, 2013; in the data active = inhibition above about 14%
# * marks the source's active call; other numbers are inactive results; x = not tested or not shown. Rows were chosen to be rich in hits. Some 2.5% of all compounds tested hit in one or more screens of this group. Rule as the data show it, unless noted: active = inhibition above about 21%; inactive = the rest.
SMILES,B2AR ag,Rin1-Abl PPI inh,MBD2 DNA inh,UHRF1 MBD2 ctr,Arr AP2 block,ABHD5-PLIN5 inh,UHRF1 ctr MBD2,MBD2 confirm
c1ccc(Cn2ccc3ccc(-c4ccc5ccn(Cc6cccc(Oc7ccccc7)c6)c5c4)cc32)cc1,x,x,2.1,-0.3,x,x,x,x
O=C(c1cccs1)N1N=C(c2ccccc2)CC1c1ccccc1 (stereo not drawn),-4.3,1.9,-5.7,-1.4,8.8,0.0,x,x
COc1ccc(NC(=O)Nc2ccccc2OC)cc1,-7.9,-2.2,-2.7,-11.7,8.3,5.8,x,x
COc1ccc(/C=C2/SC(=S)N(n3c(C)ccc3C)C2=O)cc1,9.1,2.1,13.5*,21.8*,-1.2,-10.9,11.6,3.3
Cc1c(C)n(CCN(C)C)c2ccc(C(=O)OCCN(C)C)cc12,10.6,0.0,13.4*,15.4,3.9,6.0,23.5*,11.4
COC(=O)c1cc(-c2ccc(C(C)(C)C)cc2)c(=O)n2c1CCC2,x,x,-3.9,-0.3,x,x,x,x
O=C(O)CCc1ccc(-c2cccs2)n1CC(=O)Nc1ccccc1C(F)(F)F,2.0,0.4,27.6*,1.1,-14.0,-2.7,0.1,3.7
COc1ccc(Cl)cc1S(=O)(=O)N(C)CC(=O)N1CCCC1,-1.2,-0.7,-7.7,0.1,-7.5,6.3,x,x
O=C(Nc1cc(S(=O)(=O)N2CCOCC2)ccc1N1CCCC1)c1cc2c(s1)CCCC2,x,x,-6.3,-1.9,x,x,x,x
COc1cccc2c1C(=O)c1c(O)c3c(c(O)c1C2=O)CC(O)(C(C)=O)CC3OC1CC(N(C)C)C(O)C(C)O1 (stereo not drawn),-75.4,-14.9,110.8*,95.7*,38.3,10.0,100.9*,111.3*
COc1ccc(-c2nnc3n2N=C(C)CS3)cc1,4.3,-3.1,-1.6,-1.2,-8.7,-1.0,x,x
CCn1c(=O)[nH]n(C/C(C)=C\c2c[n+](Cc3ccc4c(c3)OCO4)c(N)[nH]2)c1=O,x,x,1.7,0.1,x,x,x,x
COC(=O)c1ccc(Cn2ccc3ccc(-c4ccc5ccn(C(=O)c6cccc(OC)c6)c5c4)cc32)cc1,x,x,2.0,-1.8,x,x,x,x
CN1CCN(Cc2c(C#N)c3ccccc3n2C)CC1,3.7,-3.7,2.1,3.3,0.0,-1.8,x,x
CC(=O)Nc1ccccc1-c1ccc(C)o1,0.0,-4.9,18.5*,-2.3,0.6,-1.3,7.7,2.4
COC(=O)[C@H](CC(C)C)N(Cc1cn(Cc2ccc(C)cc2)nn1)S(=O)(=O)c1ccccc1Br,x,x,18.4*,18.9,x,x,6.2,8.4
Cc1ccc(C(=O)NCC(=O)NC2CCC(C)CC2)s1 (stereo not drawn),-4.2,1.9,97.9*,-0.6,-7.9,8.4,3.8,1.2
NC(=O)c1nsc(C(=O)N(c2ccccc2)C(C(=O)NCC2CCCO2)c2ccc3ncccc3c2)c1N (stereo not drawn),-0.1,2.3,-6.5,1.0,3.9,3.1,x,x
O=C(O)c1ccc(-n2cccc2/C=C2/NC(=O)N(c3ccccc3)C2=O)cc1,-3.3,-2.1,36.7*,77.4*,5.2,-1.0,72.0*,44.2*
Cc1cccc(N2CC(C(=O)Nc3cccc(S(=O)(=O)N4CCCCC4)c3)CC2=O)c1C (stereo not drawn),0.6,3.6,80.6*,4.0,1.7,3.1,4.0,0.7
COc1cc2cc(C(=O)N(C)C3CCS(=O)(=O)C3)[nH]c2cc1OC (stereo not drawn),-0.7,-1.9,15.4*,1.6,42.3,-3.4,6.3,1.1
Cc1cccc(C)c1NC(=O)C1c2cccc[n+]2CC(=O)N1Cc1cccs1 (stereo not drawn),0.6,-1.4,46.4*,-0.7,6.5,7.4,1.3,3.2
O=C1C(=Cc2ccc(Cl)cc2)Cc2ccccc21,x,x,10.1,0.8,x,14.4,x,x
COC(=O)c1cc(-c2cccc([N+](=O)[O-])c2)c2c(=O)[nH]c(=O)n(C)c2n1,4.4,-1.9,13.5*,23.0*,17.8,-2.0,7.9,3.5
CC(C)C1Nc2ccc(C(=O)O)cc2C2C=CCC21 (stereo not drawn),2.3,2.5,14.2*,29.9*,-5.6,1.4,14.5,0.9
SMILES,B2AR ag,Rin1-Abl PPI inh,MBD2 DNA inh,UHRF1 MBD2 ctr,Arr AP2 block,ABHD5-PLIN5 inh,UHRF1 ctr MBD2,MBD2 confirm
CCOc1cc(/C=C/C(=O)c2ccc(C)cc2)ccc1OCC(=O)N(C)C,23.4,-1.8,-3.1,-4.4,6.0,7.0,x,x
Cc1ccc(Oc2nc(CN3CCOCC3)nc3sc4c(c23)CCC(C)C4)cc1 (stereo not drawn),-9.2,2.0,13.7*,-0.9,-11.9,2.7,9.4,3.7
Cc1ccc(OCC(=O)c2c(N)n(C)c(=O)n(C)c2=O)c([N+](=O)[O-])n1,-6.8,1.0,18.6*,22.5*,12.3,-0.3,35.5*,17.2*
COC(=O)c1cc(C(C)c2ccccc2O)n2ccccc12 (stereo not drawn),x,x,-6.2,-1.4,x,x,x,x
CCN1C(=O)CC(N2CCC(C(=O)N3CCOCC3)CC2)C1=O (stereo not drawn),3.0,-1.4,15.2*,22.7*,3.1,2.9,8.2,3.0
CC(=O)c1ccccc1NC(=O)COC(=O)C1CCCN1S(=O)(=O)c1ccccc1F (stereo not drawn),0.1,-0.2,15.4*,0.5,-5.9,3.7,8.2,2.6
CCN(CCNC(=O)[C@H]1C=C(OC)C(=O)C[C@H](c2ccccc2)[C@H]1C)C(C)=O,x,x,-2.3,0.8,x,x,x,x
CC1CN(c2nc3ccccc3nc2SCC(=O)N2CCN(S(=O)(=O)c3ccccc3)CC2)CC(C)O1 (stereo not drawn),x,x,-1.0,-3.1,x,x,x,x
CN(Cc1ccccc1)S(=O)(=O)c1cccc(C(=O)OCc2cccc(C(F)(F)F)c2)c1,x,x,-3.1,0.9,x,x,x,x
C#CCOCCOCCOCCNc1nc(N2CCN(C(=O)[C@H](CCCCN)n3cc([C@@H](N)C(C)CC)nn3)CC2)nc(N2CCN(C(=O)[C@H](CCCCN)n3cc([C@@H](N)C(C)CC)nn3)CC2)n1 (stereo partly drawn),x,x,15.7*,16.4,x,x,5.6,3.0
COc1ccc(OC)c(NC(=O)C2CC(=O)N(c3ccccc3)C2)c1 (stereo not drawn),-2.5,1.2,14.7*,11.6,0.7,-0.3,11.2,2.2
O=C1C=C(NCc2ccc(Cl)cc2)CC(c2ccco2)C1 (stereo not drawn),-5.7,-2.5,4.9,8.1,-2.0,-3.3,x,x
COC(=O)[C@]12C[C@H](CC(=O)N3CCCCC3)C(=O)N(CCc3ccc(OC)c(OC)c3)C1=C[C@H](C1CCCC1)O[C@@H]2C,x,x,-5.6,0.5,x,x,x,x

# Bioassay records (PubChem)
